Experimental data: the M2OR odorant receptor database
Where a chain is given by its changes, count along the chain named.

Legend:
Conditions in all cases: stereoisomer not certain
OR5AR1 (Homo sapiens) = biological target: T1, OR5AR1 (Homo sapiens) (UniProt Q8NGP9)
T1 sequence (whole entry): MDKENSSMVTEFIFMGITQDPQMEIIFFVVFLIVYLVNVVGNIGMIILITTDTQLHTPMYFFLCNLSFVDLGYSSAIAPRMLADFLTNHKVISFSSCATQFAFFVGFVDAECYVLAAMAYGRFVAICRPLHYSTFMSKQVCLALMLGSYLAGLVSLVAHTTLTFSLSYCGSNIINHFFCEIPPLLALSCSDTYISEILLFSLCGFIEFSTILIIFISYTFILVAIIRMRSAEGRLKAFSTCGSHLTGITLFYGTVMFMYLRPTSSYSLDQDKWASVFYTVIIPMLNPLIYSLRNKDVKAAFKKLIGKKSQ
How it was run: (§1)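 Each receptor–molecule pair is labelled responsive or non-responsive (inactive) according to whether the original authors judged the measured signal statistically different from baseline. The data were taken from the main text and supplementary material of published papers and checked for typos and inconsistencies. Assay methods differed by source, with transient luciferase assays in mammalian cell lines being common.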

OR5AS1 (Homo sapiens) = biological target: T2, OR5AS1 (Homo sapiens) (UniProt Q8N127)
T2 sequence (whole entry): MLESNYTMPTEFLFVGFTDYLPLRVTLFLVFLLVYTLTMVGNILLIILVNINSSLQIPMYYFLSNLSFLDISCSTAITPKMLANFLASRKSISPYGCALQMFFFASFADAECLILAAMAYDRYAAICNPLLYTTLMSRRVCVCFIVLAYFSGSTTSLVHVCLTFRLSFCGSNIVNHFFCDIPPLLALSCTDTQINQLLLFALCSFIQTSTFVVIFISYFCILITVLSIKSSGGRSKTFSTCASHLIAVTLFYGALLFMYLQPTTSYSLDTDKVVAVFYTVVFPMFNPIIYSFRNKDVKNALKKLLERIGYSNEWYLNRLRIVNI
How it was run: as §1

OR5AU1 (Homo sapiens) = biological target: T3, OR5AU1 (Homo sapiens) (UniProt Q8NGC0)
T3 sequence (whole entry): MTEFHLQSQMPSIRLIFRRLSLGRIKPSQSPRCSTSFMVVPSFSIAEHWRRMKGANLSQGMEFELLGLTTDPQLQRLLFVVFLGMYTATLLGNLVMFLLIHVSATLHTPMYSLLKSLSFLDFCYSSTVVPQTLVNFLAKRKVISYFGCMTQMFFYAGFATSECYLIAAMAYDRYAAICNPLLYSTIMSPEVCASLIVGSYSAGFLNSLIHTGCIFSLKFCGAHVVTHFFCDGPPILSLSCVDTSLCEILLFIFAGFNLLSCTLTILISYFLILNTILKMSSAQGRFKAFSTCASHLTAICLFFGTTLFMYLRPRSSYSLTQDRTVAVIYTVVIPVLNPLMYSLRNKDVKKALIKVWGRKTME
How it was run: as §1

OR5B12 (Homo sapiens) = biological target: T4, OR5B12 (Homo sapiens) (UniProt Q96R08)
T4 sequence (whole entry): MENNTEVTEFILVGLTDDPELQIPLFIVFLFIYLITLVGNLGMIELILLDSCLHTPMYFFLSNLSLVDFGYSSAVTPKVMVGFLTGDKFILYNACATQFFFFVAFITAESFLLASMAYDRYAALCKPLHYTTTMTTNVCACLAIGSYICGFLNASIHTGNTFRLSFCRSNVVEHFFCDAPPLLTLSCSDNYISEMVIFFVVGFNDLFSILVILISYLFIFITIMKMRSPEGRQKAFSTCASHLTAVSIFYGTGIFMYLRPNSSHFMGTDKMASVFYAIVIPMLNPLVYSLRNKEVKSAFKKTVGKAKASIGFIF
How it was run: as §1

OR5B17 (Homo sapiens) = biological target: T5, OR5B17 (Homo sapiens) (UniProt Q8NGF7)
T5 sequence (whole entry): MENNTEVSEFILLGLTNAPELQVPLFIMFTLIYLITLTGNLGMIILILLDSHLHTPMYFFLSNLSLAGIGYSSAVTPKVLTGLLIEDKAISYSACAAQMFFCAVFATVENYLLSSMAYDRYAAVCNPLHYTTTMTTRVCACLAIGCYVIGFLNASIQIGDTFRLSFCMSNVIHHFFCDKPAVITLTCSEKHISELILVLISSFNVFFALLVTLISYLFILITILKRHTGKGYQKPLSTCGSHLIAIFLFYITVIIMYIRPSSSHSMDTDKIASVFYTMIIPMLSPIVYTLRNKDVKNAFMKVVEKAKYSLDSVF
How it was run: as §1

OR5B2 (Homo sapiens) = biological target: T6, OR5B2 (Homo sapiens) (UniProt Q96R09)
T6 sequence (whole entry): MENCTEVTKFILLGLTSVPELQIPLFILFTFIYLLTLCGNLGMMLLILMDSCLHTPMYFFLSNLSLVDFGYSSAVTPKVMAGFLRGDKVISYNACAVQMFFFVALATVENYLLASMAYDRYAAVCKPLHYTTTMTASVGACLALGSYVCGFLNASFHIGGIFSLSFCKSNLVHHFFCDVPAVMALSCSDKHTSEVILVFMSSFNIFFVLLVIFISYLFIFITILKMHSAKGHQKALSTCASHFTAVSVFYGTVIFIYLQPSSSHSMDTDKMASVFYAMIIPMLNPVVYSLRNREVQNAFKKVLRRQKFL
How it was run: as §1

OR5B2 E6D = system: T7, OR5B2 E6D
T7 sequence (whole entry): T6 sequence (whole entry) with E6D
How it was run: as §1

OR5B21 (Homo sapiens) = biological target: T8, OR5B21 (Homo sapiens) (UniProt A6NL26)
T8 sequence (whole entry): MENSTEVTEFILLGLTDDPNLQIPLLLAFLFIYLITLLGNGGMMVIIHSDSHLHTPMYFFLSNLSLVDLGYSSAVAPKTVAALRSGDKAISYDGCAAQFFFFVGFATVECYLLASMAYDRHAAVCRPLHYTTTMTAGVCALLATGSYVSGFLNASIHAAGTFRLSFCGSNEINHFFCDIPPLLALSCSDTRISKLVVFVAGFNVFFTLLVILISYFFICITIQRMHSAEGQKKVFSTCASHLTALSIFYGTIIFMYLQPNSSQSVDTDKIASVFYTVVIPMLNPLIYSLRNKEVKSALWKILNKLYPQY
How it was run: as §1

OR5B3 (Homo sapiens) = biological target: T9, OR5B3 (Homo sapiens) (UniProt Q8NH48)
T9 sequence (whole entry): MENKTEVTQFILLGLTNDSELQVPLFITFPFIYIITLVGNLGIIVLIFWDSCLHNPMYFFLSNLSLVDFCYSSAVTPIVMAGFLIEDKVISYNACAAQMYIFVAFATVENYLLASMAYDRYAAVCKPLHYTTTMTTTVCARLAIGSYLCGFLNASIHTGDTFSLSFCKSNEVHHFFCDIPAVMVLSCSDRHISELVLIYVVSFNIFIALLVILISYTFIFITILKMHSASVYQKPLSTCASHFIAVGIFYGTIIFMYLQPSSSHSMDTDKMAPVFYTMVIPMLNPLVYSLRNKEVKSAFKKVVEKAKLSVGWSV
How it was run: as §1

OR5B3 I198V G247A = system: T10, OR5B3 I198V G247A
T10 sequence (whole entry): T9 sequence (whole entry) with I198V, G247A
How it was run: as §1

Measured: odorant receptor agonist call;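 further: active if original authors judged signal statistically different from baseline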

CCCC(S)CCOC(C)=O (stereo unspecified)
inactive: all assays above

CC1=C(O)C(=O)C(C)O1 (stereo unspecified)
inactive: all assays above

CC(C)CCCC(C)(C)O
inactive: OR5B17 (Homo sapiens)

CC1=C(O)C(=O)OC1C (stereo unspecified)
inactive: all assays above

COC1CC2CC1C1CC(C=O)CC21 (stereo unspecified)
inactive: OR5B17 (Homo sapiens)

CCCCCCC=CCCC=O
inactive: all assays above

Cc1cnc(C)c(C)n1
inactive: all assays above

CC(CO)CS (stereo unspecified)
not listed: OR5B2 E6D | OR5B3 I198V G247A
inactive: all other assays above

CC1CC(C)(c2ccccc2)CO1 (stereo unspecified)
inactive: OR5B17 (Homo sapiens)

CCC1OC(C)=C(O)C1=O (stereo unspecified)
inactive: all assays above

CC(=O)c1c(C)c([N+](=O)[O-])c(C(C)(C)C)c([N+](=O)[O-])c1C
not listed: OR5B2 E6D | OR5B3 I198V G247A
inactive: all other assays above

CCC(S)C(C)CO (stereo unspecified)
not listed: OR5B2 E6D | OR5B3 I198V G247A
inactive: all other assays above

Cc1occc(=O)c1OC(=O)C(C)C
inactive: OR5B17 (Homo sapiens)

CCC1OC(=O)C(O)=C1C (stereo unspecified)
inactive: all assays above

CCCCC(S)C(C)CO (stereo unspecified)
not listed: OR5B2 E6D | OR5B3 I198V G247A
inactive: all other assays above

CCCCCC(=O)C(C)C(C)=O (stereo unspecified)
not listed: OR5B2 E6D | OR5B3 I198V G247A
inactive: all other assays above

CC1=NC(C)C(C)S1 (stereo unspecified)
inactive: all assays above

CC(=O)C=CC1=C(C)CCCC1(C)C
inactive: OR5B17 (Homo sapiens)

CC1CCCCCCCCCCCCC(=O)C1 (stereo unspecified)
not listed: OR5B2 E6D | OR5B3 I198V G247A
inactive: all other assays above

CCCCCC(S)C(C)CO (stereo unspecified)
not listed: OR5B2 E6D | OR5B3 I198V G247A
inactive: all other assays above
